Measured values published in ChEMBL document CHEMBL5058577, “EUbOPEN Chemogenomics Library 2 (Multiplex)” (2022).

Tested on: HEK-293T
Assay: Multiplex assay against HEK293T
Format: toxicity, cell-based
Details: human
Procedure, shortened: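 At seeding, live cells were stained with Hoechst33342, BioTracker Green Microtubule Cytoskeleton Dye, MitoTracker Red and Annexin V Alexa Fluor 680. After compound addition they were imaged on a CQ1 microscope at 37°C and 5% CO2, and CellPathfinder machine-learning gating sorted them into Hoechst high-intensity objects or normal cells, with normal cells further split into healthy, pyknosed or fragmented nuclei and pyknosed cells into mitotic or apoptotic. Tubulin, mitochondrial-mass and membrane-permeability phenotypes are given as per cents of cells with healthy nuclei.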

[1] = 12 h, 1 µM, compound concentration 1 uM, replicate 1
[2] = 12 h, 1 µM, compound concentration 1 uM, replicate 2
[3] = 12 h, 10 µM, compound concentration 10 uM, replicate 1
[4] = 12 h, 10 µM, compound concentration 10 uM, replicate 2
[5] = 24 h, 1 µM, compound concentration 1 uM, replicate 1
[6] = 24 h, 1 µM, compound concentration 1 uM, replicate 2
[7] = 24 h, 10 µM, compound concentration 10 uM, replicate 1
[8] = 24 h, 10 µM, compound concentration 10 uM, replicate 2
[9] = 48 h, 1 µM, compound concentration 1 uM, replicate 1
[10] = 48 h, 1 µM, compound concentration 1 uM, replicate 2
[11] = 48 h, 10 µM, compound concentration 10 uM, replicate 1
[12] = 48 h, 10 µM, compound concentration 10 uM, replicate 2

Q: With `CN1C[C@H](C(=O)N[C@]2(C)O[C@@]3(O)[C@@H]4CCCN4C(=O)[C@H](Cc4ccccc4)N3C2=O)C[C@@H]2c3cccc4[nH]cc(c34)C[C@H]21.CS(=O)(=O)O` [DIHYDROERGOTAMINE MESYLATE] as the compound, how does the “Population Apoptotic (%)” value [1] read?
A: 38%

Q: What about the “Population Fragmented Nuclei (%)” value [1] of the same compound?
A: 6%

Q: And the “Population Healthy Nuclei (%)” value [1]?
A: 84%

Q: And the “Population Hoechst High Intensity Objects (%)” value [1]?
A: 5%

Q: What about the “Population Membrane Permeable-Phenotype (%)” value [1] of the same compound?
A: 0%

Q: And the “Population Mitochondria Different-Phenotype (%)” value [1]?
A: 41%

Q: What about the “Population Mitotic Cells (%)” value [1] of the same compound?
A: 61%

Q: What about the “Population Normal (%)” value [1] of the same compound?
A: 94%

Q: And the “Population Pyknosed Nuclei (%)” value [1]?
A: 8%

Q: What about the “Population Tubulin-Different-Phenotype (%)” value [1] of the same compound?
A: 26%

Q: And the “Total Cell Count” value [1]?
A: 418

Q: And the “Population Apoptotic (%)” value [2]?
A: 46%

Q: What about the “Population Fragmented Nuclei (%)” value [2] of the same compound?
A: 3%

Q: And the “Population Healthy Nuclei (%)” value [2]?
A: 81%

Q: What about the “Population Mitochondria Different-Phenotype (%)” value [2] of the same compound?
A: 65%

Q: And the “Population Mitotic Cells (%)” value [2]?
A: 53%

Q: And the “Population Pyknosed Nuclei (%)” value [2]?
A: 14%

Q: What about the “Population Tubulin-Different-Phenotype (%)” value [2] of the same compound?
A: 17%

Q: What about the “Total Cell Count” value [2] of the same compound?
A: 285

Q: What about the “Population Apoptotic (%)” value [3] of the same compound?
A: 31%

Q: What about the “Population Fragmented Nuclei (%)” value [3] of the same compound?
A: 7%

Q: And the “Population Healthy Nuclei (%)” value [3]?
A: 76%

Q: What about the “Population Hoechst High Intensity Objects (%)” value [3] of the same compound?
A: 9%

Q: What about the “Population Membrane Permeable-Phenotype (%)” value [3] of the same compound?
A: 0%

Q: And the “Population Mitochondria Different-Phenotype (%)” value [3]?
A: 48%

Q: And the “Population Mitotic Cells (%)” value [3]?
A: 68%

Q: And the “Population Normal (%)” value [3]?
A: 90%

Q: What about the “Population Pyknosed Nuclei (%)” value [3] of the same compound?
A: 15%

Q: What about the “Population Tubulin-Different-Phenotype (%)” value [3] of the same compound?
A: 29%

Q: What about the “Total Cell Count” value [3] of the same compound?
A: 403

Q: What about the “Population Apoptotic (%)” value [4] of the same compound?
A: 53%

Q: And the “Population Fragmented Nuclei (%)” value [4]?
A: 5%

Q: What about the “Population Healthy Nuclei (%)” value [4] of the same compound?
A: 80%

Q: And the “Population Hoechst High Intensity Objects (%)” value [4]?
A: 11%

Q: And the “Population Mitochondria Different-Phenotype (%)” value [4]?
A: 61%

Q: And the “Population Mitotic Cells (%)” value [4]?
A: 46%

Q: What about the “Population Normal (%)” value [4] of the same compound?
A: 88%

Q: And the “Population Pyknosed Nuclei (%)” value [4]?
A: 13%

Q: And the “Population Tubulin-Different-Phenotype (%)” value [4]?
A: 23%

Q: What about the “Total Cell Count” value [4] of the same compound?
A: 435

Q: And the “Population Apoptotic (%)” value [5]?
A: 28%

Q: What about the “Population Fragmented Nuclei (%)” value [5] of the same compound?
A: 9%

Q: What about the “Population Healthy Nuclei (%)” value [5] of the same compound?
A: 80%

Q: What about the “Population Hoechst High Intensity Objects (%)” value [5] of the same compound?
A: 4%

Q: What about the “Population Membrane Permeable-Phenotype (%)” value [5] of the same compound?
A: 0%

Q: And the “Population Mitochondria Different-Phenotype (%)” value [5]?
A: 28%

Q: And the “Population Mitotic Cells (%)” value [5]?
A: 71%

Q: What about the “Population Normal (%)” value [5] of the same compound?
A: 95%

Q: And the “Population Pyknosed Nuclei (%)” value [5]?
A: 9%

Q: And the “Population Tubulin-Different-Phenotype (%)” value [5]?
A: 20%

Q: What about the “Total Cell Count” value [5] of the same compound?
A: 621

Q: And the “Population Apoptotic (%)” value [6]?
A: 51%

Q: What about the “Population Fragmented Nuclei (%)” value [6] of the same compound?
A: 7%

Q: What about the “Population Healthy Nuclei (%)” value [6] of the same compound?
A: 84%

Q: What about the “Population Hoechst High Intensity Objects (%)” value [6] of the same compound?
A: 3%

Q: And the “Population Mitochondria Different-Phenotype (%)” value [6]?
A: 41%

Q: And the “Population Mitotic Cells (%)” value [6]?
A: 48%

Q: And the “Population Normal (%)” value [6]?
A: 96%

Q: And the “Population Pyknosed Nuclei (%)” value [6]?
A: 8%

Q: And the “Population Tubulin-Different-Phenotype (%)” value [6]?
A: 12%

Q: And the “Total Cell Count” value [6]?
A: 341

Q: And the “Population Apoptotic (%)” value [7]?
A: 27%

Q: And the “Population Fragmented Nuclei (%)” value [7]?
A: 10%

Q: And the “Population Healthy Nuclei (%)” value [7]?
A: 76%

Q: What about the “Population Hoechst High Intensity Objects (%)” value [7] of the same compound?
A: 5%

Q: And the “Population Membrane Permeable-Phenotype (%)” value [7]?
A: 0%

Q: And the “Population Mitochondria Different-Phenotype (%)” value [7]?
A: 33%

Q: And the “Population Mitotic Cells (%)” value [7]?
A: 72%

Q: And the “Population Normal (%)” value [7]?
A: 94%

Q: And the “Population Pyknosed Nuclei (%)” value [7]?
A: 13%

Q: What about the “Population Tubulin-Different-Phenotype (%)” value [7] of the same compound?
A: 26%

Q: What about the “Total Cell Count” value [7] of the same compound?
A: 480

Q: What about the “Population Apoptotic (%)” value [8] of the same compound?
A: 32%

Q: And the “Population Fragmented Nuclei (%)” value [8]?
A: 9%

Q: And the “Population Healthy Nuclei (%)” value [8]?
A: 84%

Q: And the “Population Hoechst High Intensity Objects (%)” value [8]?
A: 6%

Q: And the “Population Mitochondria Different-Phenotype (%)” value [8]?
A: 39%

Q: And the “Population Mitotic Cells (%)” value [8]?
A: 67%

Q: What about the “Population Normal (%)” value [8] of the same compound?
A: 93%

Q: And the “Population Pyknosed Nuclei (%)” value [8]?
A: 6%

Q: And the “Population Tubulin-Different-Phenotype (%)” value [8]?
A: 16%

Q: What about the “Total Cell Count” value [8] of the same compound?
A: 567

Q: What about the “Population Apoptotic (%)” value [9] of the same compound?
A: 29%

Q: And the “Population Fragmented Nuclei (%)” value [9]?
A: 14%

Q: What about the “Population Healthy Nuclei (%)” value [9] of the same compound?
A: 78%

Q: What about the “Population Hoechst High Intensity Objects (%)” value [9] of the same compound?
A: 2%

Q: And the “Population Membrane Permeable-Phenotype (%)” value [9]?
A: 1%

Q: What about the “Population Mitochondria Different-Phenotype (%)” value [9] of the same compound?
A: 17%

Q: And the “Population Mitotic Cells (%)” value [9]?
A: 70%

Q: What about the “Population Normal (%)” value [9] of the same compound?
A: 97%

Q: And the “Population Pyknosed Nuclei (%)” value [9]?
A: 6%

Q: What about the “Population Tubulin-Different-Phenotype (%)” value [9] of the same compound?
A: 11%

Q: And the “Total Cell Count” value [9]?
A: 1011

Q: And the “Population Apoptotic (%)” value [10]?
A: 28%

Q: What about the “Population Fragmented Nuclei (%)” value [10] of the same compound?
A: 12%

Q: What about the “Population Healthy Nuclei (%)” value [10] of the same compound?
A: 82%

Q: And the “Population Membrane Permeable-Phenotype (%)” value [10]?
A: 0%

Q: What about the “Population Mitochondria Different-Phenotype (%)” value [10] of the same compound?
A: 23%

Q: And the “Population Mitotic Cells (%)” value [10]?
A: 71%

Q: And the “Population Pyknosed Nuclei (%)” value [10]?
A: 5%

Q: And the “Population Tubulin-Different-Phenotype (%)” value [10]?
A: 9%

Q: What about the “Total Cell Count” value [10] of the same compound?
A: 524

Q: What about the “Population Apoptotic (%)” value [11] of the same compound?
A: 22%

Q: And the “Population Fragmented Nuclei (%)” value [11]?
A: 15%

Q: And the “Population Healthy Nuclei (%)” value [11]?
A: 76%

Q: What about the “Population Hoechst High Intensity Objects (%)” value [11] of the same compound?
A: 2%

Q: What about the “Population Membrane Permeable-Phenotype (%)” value [11] of the same compound?
A: 0%

Q: And the “Population Mitochondria Different-Phenotype (%)” value [11]?
A: 20%

Q: What about the “Population Mitotic Cells (%)” value [11] of the same compound?
A: 77%

Q: And the “Population Normal (%)” value [11]?
A: 97%

Q: And the “Population Pyknosed Nuclei (%)” value [11]?
A: 7%

Q: And the “Population Tubulin-Different-Phenotype (%)” value [11]?
A: 12%

Q: What about the “Total Cell Count” value [11] of the same compound?
A: 778

Q: What about the “Population Apoptotic (%)” value [12] of the same compound?
A: 31%

Q: And the “Population Healthy Nuclei (%)” value [12]?
A: 77%

Q: And the “Population Hoechst High Intensity Objects (%)” value [12]?
A: 1%

Q: What about the “Population Mitochondria Different-Phenotype (%)” value [12] of the same compound?
A: 21%

Q: And the “Population Mitotic Cells (%)” value [12]?
A: 68%

Q: What about the “Population Normal (%)” value [12] of the same compound?
A: 98%

Q: And the “Population Pyknosed Nuclei (%)” value [12]?
A: 6%

Q: What about the “Population Tubulin-Different-Phenotype (%)” value [12] of the same compound?
A: 11%

Q: And the “Total Cell Count” value [12]?
A: 793
